From paper PMC3566476 (Neuropharmacology, 2010)
Like-named read-outs stand apart in the source and are kept apart here.

Assays:
[1] = test system: chronic constriction injury (CCI) of the sciatic nerve; test: CCI neuropathic pain model, mechanical sensitization; format: in vivo, mouse
[2] = biological target: native GABAA receptors in membranes derived from spinal cord; test: [3H]flumazenil competition binding, spinal cord membranes; conditions: mouse spinal cord membranes, 1.2 nM [3H]flumazenil, mean ± SD of 3
Outline: (§1)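 Brain or spinal cord from male C57BL/6 mice (25–30 g) was homogenized in 10 mM Tris pH 7.4, 150 mM NaCl with protease inhibitors. Spins at 1000 g then 20,000 g (4°C); the pellet was washed in 10 mM Tris-HCl pH 7.4, 100 mM KCl. About 50 μg protein was incubated with increasing test compound and 1.2 nM [3H]flumazenil, 90 min on ice, then filtered. Nonspecific binding: 10 μM clonazepam. Scintillation counting; 3 independent runs.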

[3] = biological target: native GABAA receptors in membranes prepared from brain; test: [3H]flumazenil competition binding, brain membranes; conditions: mouse brain membranes, 1.2 nM [3H]flumazenil, mean ± SD of 3
Outline: as §1

α1β3γ2 GABAA receptor = test: [3H]flumazenil competition binding, L cells α1β3γ2; conditions: L cells α1β3γ2, [3H]flumazenil
Outline: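 L(-tk) cells stably expressing α1β3γ2 were grown in DMEM/10% FBS and induced with 1 μM dexamethasone (final), then harvested 3–4 days later. Cells were sonicated in 10 mM Tris-HCl pH 7.4, 100 mM KCl with protease inhibitors; the 100,000 g pellet was used. About 200 μg protein was incubated with increasing test compound and 1.2 nM [3H]flumazenil for 90 min on ice, then filtered. Nonspecific binding: 10 μM clonazepam. 4–5 independent runs.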

α2β3γ2 GABAA receptor = α2β3γ2 GABAA receptor (Homo sapiens, UniProt P18507+P47869); test: [3H]flumazenil competition binding, L cells α2β3γ2; conditions: recombinant receptors, α2 versus α1
[4] = Pharmacokinetics of HZ166 in the brain; format: in vivo, mouse; conditions: 48 mg / kg i.p.
[5] = test system: chronic constriction injury (CCI) of the sciatic nerve; test: CCI neuropathic pain model, heat hyperalgesia; format: in vivo, mouse
Outline: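 Male mice (7–12 weeks) had left sciatic nerve CCI under 2% isoflurane, with three loose chromic gut ligatures. On day 7, test compound 16 mg/kg or vehicle was given i.p. Radiant-heat paw withdrawal latency (plantar test) was taken for 3 h, with 4–5 readings averaged per time point and ipsi/contralateral paws tested alternately. AUC used the pre-drug baseline subtracted. n = 6/group; unpaired t-test.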

[6] = test system: zymosan A induced inflammatory hyperalgesia; test: Zymosan A model of inflammatory pain, mechanical sensitization; format: in vivo, mouse; conditions: 48 hours after zymosan A, 16 mg / kg i.p., 3 hours, n = 6
Outline: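 Zymosan A (0.06 mg in 20 μl 0.9% NaCl) was injected s.c. into the left plantar hindpaw of male mice. After 48 h, test compound 16 mg/kg or vehicle was given i.p. Dynamic von Frey withdrawal thresholds were monitored for 3 h (4–5 readings averaged). AUC used the day-2 pre-drug baseline subtracted. n = 6/group; unpaired t-test.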

locomotor activity = test: Locomotor activity; format: in vivo, mouse
Outline: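 Male mice (7–12 weeks) were tested in the light phase. Sixty min after i.p. test compound (16, 48, 100, 160 mg/kg) or vehicle, each mouse was placed in a 20-cm circular enclosure with 4 photocells. Total photocell interruptions were counted over 1 h. n = 10/group; one-way ANOVA with Scheffe post hoc test.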

[7] = test system: chronic constriction injury (CCI) of the sciatic nerve; test: Tolerance development in the CCI model; format: in vivo, mouse; conditions: 16 mg / kg i.p. once daily for 9 days, CCI mice, versus chronic vehicle
Outline: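 Starting day 7 after left sciatic CCI, mice got test compound 16 mg/kg or vehicle i.p. once daily for 9 days. On day 10, each group was split to receive acute vehicle or 16 mg/kg i.p. Dynamic von Frey thresholds were followed for 3 h (4–5 readings averaged). %MPE was taken after 3, 5 and 10 days of treatment. n = 6/group.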

motor coordination = conditions: mouse, in vivo, ip
sedation [8] = conditions: at anxiolytic doses; ref Fischer et al., 2010; cited from earlier work
[9] = test system: rat neuropathic pain model; conditions: ref Knabl et al., 2008, cited from earlier work; for Analgesic effect during repeated administration (tolerance): once per day for nine days
sedation [10] = conditions: clinical development stopped; ref Atack et al., 2010; cited from earlier work
[11] = CCI mice day 7, i.p., mechanical sensitization, Hill fit
[12] = i.p., 60 min recording starting 60 min after injection

CCOC(=O)c1ncn2c1CN(C)C(=O)c1cc(F)ccc1-2 [Flumazenil, flumazenil, reference compound]
Effect of flumazenil on the antihyperalgesic effect of HZ166 ([1]; flumazenil 10 mg / kg i.p., HZ166 16 mg / kg): almost completely reversed

C#Cc1ccc2c(c1)C(c1ccccn1)=NCc1c(C(=O)OCC)ncn1-2 [HZ166]
Ki [2]: 189 ± 10 nM
Ki [3]: 282 ± 6 nM
Affinity to α2-GABAA receptors higher than that to α1-GABAA receptors (α2β3γ2 GABAA receptor): about 40%
tmax in brain ([4]; CCI operated mice): ≤ 30 min
estimated α half-life (brain) ([4]; initial elimination phase): 23.4 min
estimated apparent terminal half-life (brain) ([4]; β-phase): 6.6 h
ED50 antihyperalgesia ([1]; CCI mice day 7, i.p., mechanical sensitization, %MPE at 1 h, Hill fit): 5.3 ± 1.8 mg/kg
Emax (maximum antihyperalgesic effect, %MPE) [1, 11]: 66 ± 5%
Time of maximum effect on ipsilateral PWT after injection ([1]; CCI mice, i.p.): about 1 h
Doses with statistically significant antihyperalgesic effects ([1]; CCI mice, i.p., %MPE at 1 h): ≥ 5 mg/kg
PWTs of the contralateral paw ([1]; CCI mice, i.p., uninjured paw): not affected
AUC of PWL, injured paw ([5]; CCI mice day 7, 16 mg / kg i.p., 3 hours, n = 6): 4.33 ± 1.95 s·h
AUC of mechanical PWT [6]: 1.55 ± 0.21 g·h
estimated ED50 sedation (locomotor activity; estimated from locomotor activity, Fig. 6): 97 mg/kg
Motor activity at 16 and 48 mg / kg (locomotor activity; [12]): did not significantly impair motor activity
Motor activity at 100 and 160 mg / kg (locomotor activity; [12]): Significant reduction of activity
Tolerance development (analgesic activity after chronic treatment) [7]: no loss of antihyperalgesic activity
Doses that did not interfere with rotarod performance (motor coordination): ≤ 160 mg/kg
Sedation in primates (sedation [8]): does not cause sedation

Cn1ncnc1COc1nn2c(-c3cc(F)ccc3F)nnc2cc1C(C)(C)C [L-838,417]
Analgesic effect during repeated administration (tolerance) [9]: did not decline
Antihyperalgesic activity in rat neuropathic pain model [9]: good antihyperalgesic activity

NCC1(CC(=O)O)CCCCC1 [gabapentin, reference compound]
Emax (maximum antihyperalgesic effect, %MPE) [1, 11]: 84 ± 1.4%
ED50 ([1]; Mus musculus, ip, read-out: ED50 antihyperalgesia): 6.2 ± 0.4 mg/kg
Doses with significant reduction in locomotor activity (locomotor activity; [12]): ≥ 30 mg/kg
Dose causing significant impairment of motor performance in the rotarod test (motor coordination; male): 90 mg/kg
Doses that did not interfere with rotarod performance (motor coordination; male): ≤ 30 mg/kg

CN1CC[C@]23c4c5ccc(O)c4O[C@H]2[C@@H](O)C=C[C@H]3[C@H]1C5 [morphine]
Analgesic effect during repeated administration (tolerance) [9]: complete tolerance developed

MRK409
Sedation in humans (sedation [10]): sedative effects in man
